How the values were obtained:
Mus musculus [1] = test: Antiobesity activity in C57BL/6 mouse assessed as inhibition of food intake at 50 mg/kg, ip measured after 2 to 12 hrs relative to vehicle-treated control; type: functional; details: C57BL/6, ip, route intraperitoneal
How it was run: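 Male mice were acclimated 1 week at 23 ± 3 °C and 50 ± 20% humidity, then fasted 24 h. They were dosed once intraperitoneally with vehicle or compound: 50 mg/kg in C57BL/6, or 12.5, 25 or 50 mg/kg in B6.V-Lep^ob/J. Food intake was measured at 2, 6 and 12 h versus vehicle control.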

[2] = molecular target: T1, Alpha-1A adrenergic receptor (Homo sapiens, UniProt P35348); test: Binding affinity to adrenergic alpha1A receptor (unknown origin)
T1 sequence (P35348 whole entry): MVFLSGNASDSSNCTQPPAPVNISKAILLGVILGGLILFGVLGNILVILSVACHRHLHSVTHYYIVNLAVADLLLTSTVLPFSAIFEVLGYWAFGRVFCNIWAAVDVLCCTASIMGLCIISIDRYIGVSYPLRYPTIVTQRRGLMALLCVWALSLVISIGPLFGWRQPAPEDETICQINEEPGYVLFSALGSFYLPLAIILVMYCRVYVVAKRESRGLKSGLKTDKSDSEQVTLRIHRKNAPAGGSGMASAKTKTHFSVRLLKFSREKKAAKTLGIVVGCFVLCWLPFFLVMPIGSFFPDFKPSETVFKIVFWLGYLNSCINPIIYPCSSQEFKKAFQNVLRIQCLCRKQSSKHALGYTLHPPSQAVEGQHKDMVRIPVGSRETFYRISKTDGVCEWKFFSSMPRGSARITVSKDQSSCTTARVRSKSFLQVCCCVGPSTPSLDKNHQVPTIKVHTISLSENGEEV

D(3) dopamine receptor = D(3) dopamine receptor (Homo sapiens, UniProt P35462); test: Displacement of [3H]-methylspiperone from dopamine D3 receptor (unknown origin) after 30 mins
How it was run: (§1)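 Receptor membranes incubated at 27 °C, 60 min for D2L and 30 min for D3, with [3H]methylspiperone (0.2 nM for D2L, 0.25 nM for D3) and test compound at a range of concentrations. Buffer was 50 mM Tris-HCl pH 7.4, 10 mM MgCl2, 1 mM EDTA, 120 mM NaCl. Nonspecific binding defined with haloperidol (D2) or GR103691 (D3). IC50 obtained by nonlinear regression.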

[3] = molecular target: 5-hydroxytryptamine receptor 6 (Homo sapiens, UniProt P50406); test: Displacement of [3H]-LSD from human recombinant 5HT-6 receptor expressed in CHOK1 cell membranes after 60 mins; set-up: species or system CHO-K1
How it was run: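 CHO-K1 membranes expressing human 5-HT6 incubated with 1 nM [3H]LSD for 60 min at 27 °C in 50 mM Tris-HCl pH 7.4 containing 4 mM CaCl2 and 0.1% ascorbic acid. Terminated by filtration on glass-fiber filters presoaked in 0.5% PEI. Methiothepin defined nonspecific binding.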

[4] = molecular target: 5-hydroxytryptamine receptor 2B (Homo sapiens, UniProt P41595); test: Displacement of […] from human recombinant 5HT-2B receptor
[5] = molecular target: T2, 5-hydroxytryptamine receptor 1A (Homo sapiens, UniProt P08908); test: Displacement from [3H]8-OH-DPAT from human recombinant 5HT-1A receptor expressed in HEK293 cells after 120 mins; type: cell-based
T2 sequence (P08908 whole entry): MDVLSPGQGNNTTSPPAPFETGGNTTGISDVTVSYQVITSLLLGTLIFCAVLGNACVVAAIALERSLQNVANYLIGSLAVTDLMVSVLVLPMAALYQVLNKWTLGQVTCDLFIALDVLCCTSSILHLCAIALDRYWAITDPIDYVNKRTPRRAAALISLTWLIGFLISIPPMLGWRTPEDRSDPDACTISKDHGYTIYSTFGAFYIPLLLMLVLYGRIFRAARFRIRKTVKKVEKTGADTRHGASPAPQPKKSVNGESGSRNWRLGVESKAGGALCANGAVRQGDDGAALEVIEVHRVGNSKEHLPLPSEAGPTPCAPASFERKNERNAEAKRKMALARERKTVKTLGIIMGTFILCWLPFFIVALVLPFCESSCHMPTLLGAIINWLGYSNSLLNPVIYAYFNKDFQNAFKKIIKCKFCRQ
How it was run: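 Membranes from HEK293-EBNA cells stably expressing recombinant human 5-HT1A. Incubated with 2 nM [3H]8-OH-DPAT and test compound at a range of concentrations in 50 mM Tris-HCl pH 7.4 with 5 mM MgSO4.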

Homo sapiens [6] = species on record: Homo sapiens; test: Selectivity ratio of IC50 for human recombinant 5HT-2B receptor to IC50 for human recombinant 5HT-2A receptor
D(2) dopamine receptor = D(2) dopamine receptor (Homo sapiens, UniProt P14416); test: Displacement of [3H]-methylspiperone from dopamine D2L receptor (unknown origin) after 60 mins; how it was run: as §1
[7] = Displacement of [3H]-YM-09151-2 from cloned dopamine D4.2 receptor (unknown origin) expressed in Sf9 cells after 60 mins; set-up: species or system Homo sapiens
How it was run: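 Sf9 membranes with cloned D4.2 receptor incubated with 0.2 nM [3H]YM-09151-2 for 60 min at 27 °C in 50 mM Tris-HCl pH 7.4, 5 mM MgCl2, 5 mM EDTA, 5 mM KCl, 1.5 mM CaCl2. Clozapine defined nonspecific binding. Filtered on glass-fiber filters presoaked in 0.3% PEI.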

[8] = molecular target: 5-hydroxytryptamine receptor 7 (Homo sapiens, UniProt P34969); test: Displacement of [3H]-LSD from human recombinant 5HT-7 receptor expressed in CHOK1 cell membranes after 120 mins; set-up: species or system CHO-K1
How it was run: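 CHO-K1 membranes expressing human 5-HT7 incubated with 3 nM [3H]LSD for 120 min at 27 °C in 50 mM Tris-HCl pH 7.4, 10 mM MgSO4, 0.5 mM EDTA. Filtered on glass-fiber filters presoaked in 0.3% PEI. Methiothepin defined nonspecific binding.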

[9] = molecular target: T3, 5-hydroxytryptamine receptor 2A (Homo sapiens, UniProt P28223); test: Displacement of [3H]-ketanserin from human recombinant 5HT-2A receptor expressed in CHOK1 cell membranes after 60 mins; set-up: species or system CHO-K1
How it was run: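 Buffer was 50 mM Tris-HCl pH 7.4 with 5 mM CaCl2 and 0.1% ascorbic acid. Test compound added at a range of concentrations.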

Mus musculus [10] = test: Antiobesity activity in C57BL/6 mouse assessed as inhibition of body weight gain at 50 mg/kg, ip measured after 2 to 12 hrs relative to vehicle-treated control; type: functional; details: C57BL/6, ip, route intraperitoneal
[11] = molecular target: T4, Alpha-2A adrenergic receptor (Homo sapiens, UniProt P08913); test: Binding affinity to adrenergic alpha2A receptor (unknown origin)
T4 sequence (P08913 whole entry): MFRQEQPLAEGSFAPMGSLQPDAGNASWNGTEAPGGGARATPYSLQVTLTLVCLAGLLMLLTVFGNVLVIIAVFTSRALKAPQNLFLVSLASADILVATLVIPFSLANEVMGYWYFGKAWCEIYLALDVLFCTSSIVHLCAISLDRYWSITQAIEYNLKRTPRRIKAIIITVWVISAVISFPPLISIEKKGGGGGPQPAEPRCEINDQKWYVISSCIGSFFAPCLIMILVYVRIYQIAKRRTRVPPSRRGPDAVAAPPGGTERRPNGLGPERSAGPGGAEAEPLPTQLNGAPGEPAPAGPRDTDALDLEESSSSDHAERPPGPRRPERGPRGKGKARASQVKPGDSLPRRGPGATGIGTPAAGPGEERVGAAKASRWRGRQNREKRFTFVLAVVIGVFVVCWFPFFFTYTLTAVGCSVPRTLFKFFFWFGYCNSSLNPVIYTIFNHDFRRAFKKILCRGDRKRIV

Homo sapiens [12] = species on record: Homo sapiens; test: Selectivity ratio of IC50 for human recombinant 5HT-2B receptor to IC50 for human recombinant 5HT-2C receptor
[13] = molecular target: T5, 5-hydroxytryptamine receptor 2C (Homo sapiens, UniProt P28335); test: Displacement of [3H]-mesulergine from human recombinant 5HT-2C receptor expressed in CHOK1 cell membranes after 30 mins; set-up: species or system CHO-K1
T5 sequence (P28335 whole entry): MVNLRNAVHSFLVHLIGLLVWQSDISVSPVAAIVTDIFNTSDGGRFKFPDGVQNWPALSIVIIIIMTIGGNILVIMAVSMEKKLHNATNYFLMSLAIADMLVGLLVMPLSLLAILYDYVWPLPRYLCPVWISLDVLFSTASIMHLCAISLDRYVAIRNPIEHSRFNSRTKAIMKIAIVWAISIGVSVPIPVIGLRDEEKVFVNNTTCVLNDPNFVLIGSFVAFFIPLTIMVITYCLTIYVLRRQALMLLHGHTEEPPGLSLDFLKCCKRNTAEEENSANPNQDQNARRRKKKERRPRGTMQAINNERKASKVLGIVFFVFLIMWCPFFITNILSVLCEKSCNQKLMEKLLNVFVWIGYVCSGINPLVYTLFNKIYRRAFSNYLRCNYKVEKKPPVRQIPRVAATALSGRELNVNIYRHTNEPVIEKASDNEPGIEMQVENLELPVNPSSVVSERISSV
How it was run: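 Frozen CHO-K1 membranes expressing recombinant human 5-HT2C incubated with 1 nM [3H]mesulergine in 50 mM Tris-HCl pH 7.4 containing 0.1% ascorbic acid and pargyline. Mianserin defined nonspecific binding.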

Mus musculus [14] = test: Antiobesity activity in C57BL/6 mouse assessed as inhibition of food intake at 5.6 mg/kg, ip measured after 2 to 12 hrs relative to vehicle-treated control; type: functional; details: C57BL/6, ip, route intraperitoneal
How it was run: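 Male C57BL/6 mice acclimated 1 week (23 ± 3 °C, 50 ± 20% humidity), fasted 24 h, then given intraperitoneal vehicle or drug. Food intake measured over intervals of 2, 6 and 12 h and compared with vehicle control.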

[15] = molecular target: T3, 5-hydroxytryptamine receptor 2A; test: Antagonist activity at serotonin-activated human recombinant 5HT-2A receptor expressed in HEK293 cells assessed as decrease in intracellular calcium level after 5 mins measured for 1 min by fluorescence assay; type: functional, cell-based; details: read-out: EC50 (the source's name)
How it was run: (§2)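 Cells were washed with HBSS/20 mM HEPES, then loaded 50 min with Fluo-4 NW dye in HBSS with 2.5 mM probenecid. Compound was added for 5 min at 37 °C, then serotonin; fluorescence followed 1 min. Run in duplicate or quadruplicate, repeated several times; IC50 by nonlinear regression.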

[16] = molecular target: T5, 5-hydroxytryptamine receptor 2C; test: Antagonist activity at serotonin-activated human recombinant 5HT-2C receptor expressed in HEK293 cells assessed as decrease in intracellular calcium level after 5 mins measured for 1 min by fluorescence assay; type: functional, cell-based; details: read-out: EC50 (the source's name)
How it was run: as §2, with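 “Intracellular calcium read on HEK293 cells stably expressing human receptor, seeded 10,000 cells/well and grown 24 h at 37 °C, 5% CO2. Cells” for “Cells”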

Sequence of 5-hydroxytryptamine receptor 7 (P34969 whole entry): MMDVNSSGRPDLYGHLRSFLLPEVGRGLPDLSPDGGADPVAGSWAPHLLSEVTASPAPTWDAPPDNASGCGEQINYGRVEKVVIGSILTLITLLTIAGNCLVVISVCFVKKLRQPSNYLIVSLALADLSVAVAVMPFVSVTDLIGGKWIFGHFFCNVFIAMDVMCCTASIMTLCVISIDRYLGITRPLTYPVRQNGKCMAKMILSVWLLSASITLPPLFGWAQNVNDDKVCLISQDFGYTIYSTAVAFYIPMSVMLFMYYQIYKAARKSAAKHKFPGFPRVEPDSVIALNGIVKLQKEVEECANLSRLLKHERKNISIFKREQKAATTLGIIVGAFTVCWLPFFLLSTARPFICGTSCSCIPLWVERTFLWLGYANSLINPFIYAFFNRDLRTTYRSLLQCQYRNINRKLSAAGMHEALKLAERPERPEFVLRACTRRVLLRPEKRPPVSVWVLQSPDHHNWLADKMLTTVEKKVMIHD
Sequence of D(2) dopamine receptor (P14416 whole entry): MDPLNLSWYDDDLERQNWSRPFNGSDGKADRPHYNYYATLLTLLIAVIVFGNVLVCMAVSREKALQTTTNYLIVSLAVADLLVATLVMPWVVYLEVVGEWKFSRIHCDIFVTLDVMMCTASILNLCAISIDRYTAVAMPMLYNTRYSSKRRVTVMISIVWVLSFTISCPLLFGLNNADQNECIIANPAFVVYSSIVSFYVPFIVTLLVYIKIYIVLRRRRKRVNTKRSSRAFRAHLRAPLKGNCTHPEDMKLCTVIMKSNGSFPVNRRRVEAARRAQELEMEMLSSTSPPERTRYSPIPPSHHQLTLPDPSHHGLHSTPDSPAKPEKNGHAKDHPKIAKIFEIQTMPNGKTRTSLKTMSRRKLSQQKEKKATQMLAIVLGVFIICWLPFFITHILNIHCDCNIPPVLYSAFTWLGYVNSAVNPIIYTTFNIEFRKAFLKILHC
T3 sequence (P28223 whole entry): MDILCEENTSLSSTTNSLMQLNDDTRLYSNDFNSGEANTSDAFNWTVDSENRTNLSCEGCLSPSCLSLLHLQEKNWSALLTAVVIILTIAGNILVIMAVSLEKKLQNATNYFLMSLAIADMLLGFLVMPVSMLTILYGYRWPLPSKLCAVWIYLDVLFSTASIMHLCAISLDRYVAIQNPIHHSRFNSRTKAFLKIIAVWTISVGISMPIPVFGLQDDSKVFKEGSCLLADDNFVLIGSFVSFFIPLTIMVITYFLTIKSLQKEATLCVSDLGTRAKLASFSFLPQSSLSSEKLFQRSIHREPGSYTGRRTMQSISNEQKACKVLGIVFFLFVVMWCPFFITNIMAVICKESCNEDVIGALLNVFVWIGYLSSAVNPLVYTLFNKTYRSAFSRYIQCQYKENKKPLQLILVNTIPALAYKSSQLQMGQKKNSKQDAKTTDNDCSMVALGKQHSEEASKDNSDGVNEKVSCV
Sequence of D(3) dopamine receptor (P35462 whole entry): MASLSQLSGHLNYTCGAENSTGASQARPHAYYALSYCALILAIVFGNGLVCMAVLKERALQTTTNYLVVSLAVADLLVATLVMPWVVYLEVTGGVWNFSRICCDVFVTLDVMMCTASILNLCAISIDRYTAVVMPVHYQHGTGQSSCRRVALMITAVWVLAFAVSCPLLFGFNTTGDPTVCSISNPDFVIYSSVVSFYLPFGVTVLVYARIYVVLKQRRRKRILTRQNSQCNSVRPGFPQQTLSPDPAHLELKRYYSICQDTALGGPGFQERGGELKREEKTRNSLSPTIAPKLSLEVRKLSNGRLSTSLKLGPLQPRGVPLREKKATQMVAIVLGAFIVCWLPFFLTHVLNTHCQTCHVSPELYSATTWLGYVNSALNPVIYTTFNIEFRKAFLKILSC
Sequence of 5-hydroxytryptamine receptor 6 (P50406 whole entry): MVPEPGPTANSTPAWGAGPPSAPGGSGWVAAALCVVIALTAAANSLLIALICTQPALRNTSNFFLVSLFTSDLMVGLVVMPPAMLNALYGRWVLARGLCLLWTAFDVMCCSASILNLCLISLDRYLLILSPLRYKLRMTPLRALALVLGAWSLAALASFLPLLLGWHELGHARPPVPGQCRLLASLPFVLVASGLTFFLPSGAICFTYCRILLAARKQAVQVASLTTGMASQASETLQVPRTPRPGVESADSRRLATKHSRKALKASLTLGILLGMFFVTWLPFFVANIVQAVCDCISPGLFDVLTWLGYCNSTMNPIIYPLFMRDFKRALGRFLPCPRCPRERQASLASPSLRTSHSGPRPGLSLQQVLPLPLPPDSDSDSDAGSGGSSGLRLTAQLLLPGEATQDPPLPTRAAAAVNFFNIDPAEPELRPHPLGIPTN
Sequence of 5-hydroxytryptamine receptor 2B (P41595 whole entry): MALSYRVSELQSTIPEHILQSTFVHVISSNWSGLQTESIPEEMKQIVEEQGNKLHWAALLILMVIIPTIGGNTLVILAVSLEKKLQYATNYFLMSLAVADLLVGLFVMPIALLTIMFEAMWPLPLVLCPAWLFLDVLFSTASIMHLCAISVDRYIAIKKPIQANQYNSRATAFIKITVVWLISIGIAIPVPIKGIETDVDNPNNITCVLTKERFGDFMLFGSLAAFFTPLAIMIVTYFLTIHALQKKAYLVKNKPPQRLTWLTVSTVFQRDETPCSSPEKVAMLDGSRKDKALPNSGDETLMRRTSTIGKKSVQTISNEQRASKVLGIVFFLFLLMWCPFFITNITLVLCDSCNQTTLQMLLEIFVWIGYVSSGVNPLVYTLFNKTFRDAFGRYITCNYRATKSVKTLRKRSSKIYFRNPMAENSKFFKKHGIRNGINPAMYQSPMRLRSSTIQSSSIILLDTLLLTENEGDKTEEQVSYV

Compound | inhibition in vivo at 50 mg/kg (Mus musculus [1]) [%] | IC50 [2] [nM] | IC50 (D(3) dopamine receptor) [nM] | IC50 [3] [nM] | IC50 [4] [nM] | IC50 [5] [nM] | Ratio IC50 (Homo sapiens [6]) | IC50 (D(2) dopamine receptor) [nM] | IC50 [7] [nM] | IC50 [8] [nM] | IC50 [9] [nM] | inhibition in vivo at 50 mg/kg (Mus musculus [10]) [%] | IC50 [11] [µM] | Ratio IC50 (Homo sapiens [12]) | IC50 [13] [nM] | inhibition in vivo at 5.6 mg/kg (Mus musculus [14]) [%] | IC50 [15] [nM] | IC50 [16] [nM]
c1ccc(Cc2nc3c(c(Nc4ccccc4)n2)CCNCC3)cc1 | 64.2 | 1390 | 272 | 36.8 | 89 | 395 | 33.1 | 147 | 112 | 1560 | 2.69 | 71.8 | > 10 | 44.9 | 1.98 |  |  | 
Clc1cccc(N2CCNCC2)c1 [CHLOROPHENYLPIPERAZINE] |  |  |  |  |  |  |  |  |  |  |  |  |  |  |  | 13.1 |  | 
COc1cccc(Nc2nc(Cc3ccccc3)nc3c2CCNCC3)c1 | 55.8 |  | 941 | 30.4 |  | 823 |  | 163 | 549 | 497 | 84.4 | 63.9 |  |  | 37.3 |  | 77.6 | 9.2
Fc1cccc(Nc2nc(Cc3ccccc3)nc3c2CCNCC3)c1 | 69.4 |  | 674 | 22.2 |  | 1250 |  | 63.3 | 735 | 1060 | 4.92 | 68.9 |  |  | 13.3 |  | 27.9 | 
CN1CCN(c2nc3c(c(Nc4ccc(F)cc4)n2)CCNCC3)CC1 | 11 |  |  |  |  |  |  |  |  |  | 215 | 5.61 |  |  | 337 |  | 153 | 1500
